The text below walks through data of PubChem BioAssay.

Assay [1] in a line: inhibitors of TNFa-induced NFkB p65 translocation, primary screen, imaging, HUVEC, MLSMR starter and 10KST1 sets (AID 438;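 active = inhibition above 20% together with a positive visual image hit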;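 note: compound added about 3h40 before a 20 min TNFalpha stimulation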;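 for inhibition: signal is the nuclear over cytoplasmic p65 intensity ratio per well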). Particulars: HUVEC TNFa-induced p65 nuclear translocation; cell count: measured here: nuclei count (cytotoxicity indicator), at 2.08 µM; inhibition: at 2 µM, stronger effect = higher value, 0% TNFa-plus-vehicle, 100% no-TNFa wells.
Assay [2] can be described thus: inhibitors of mutant huntingtin aggregation, primary screen, imaging, exon1htt(103Q)mCFP cells, high-content imaging (AID 483;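 active = visual image review flags a hit and inhibition of aggregation exceeds 20%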;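 note: compound exposure lasted 3 days before fixation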;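 for nuclei count: percent of the per-plate median nuclei count of sample wells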). Particulars: exon1htt(103Q)mCFP cell line, aggregate imaging, at 2 µM; inhibition of aggregation: stronger effect = higher value; nuclei count: measured here: cell count, toxicity.
The nature of assay [3]: inhibitors of E-selectin induction by TNFa, primary screen, imaging, HUVEC, immunofluorescence, MLSMR starter and 10KST1 sets (AID 487;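 active = visually confirmed hit in the image check and inhibition above 20%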;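 for inhibition: signal is fraction of cell area covered by stained E-selectin grains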;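 for nuclei count: 100% = median nuclei count of all wells on the same plate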). Particulars: HUVEC TNFalpha-induced E-selectin immunofluorescence imaging, at 2 µM; inhibition: stronger effect = higher value; nuclei count: measured here: cell number, toxicity.
Assay [4] deals with Voltage-gated potassium channel subunit beta-2 (Rattus norvegicus) (UniProt P62483). Nature of the assay: KvBeta enzyme negative modulators, primary screen, biochemical, NADPH fluorescence (AID 622;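 active = fluorescence slope higher than the sample average by over 3 SD, cut at about -0.22 in these data, passing the limit was not always enough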;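 note: slope of raw intensity against log time taken from 70 to 1610 s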). The note with it: recombinant KvBeta, 4-cyanobenzaldehyde reduction, at 10 µM, stronger effect = higher value.
Voltage-gated potassium channel subunit beta-2 (Rattus norvegicus), sequence (P62483 whole entry, looked up): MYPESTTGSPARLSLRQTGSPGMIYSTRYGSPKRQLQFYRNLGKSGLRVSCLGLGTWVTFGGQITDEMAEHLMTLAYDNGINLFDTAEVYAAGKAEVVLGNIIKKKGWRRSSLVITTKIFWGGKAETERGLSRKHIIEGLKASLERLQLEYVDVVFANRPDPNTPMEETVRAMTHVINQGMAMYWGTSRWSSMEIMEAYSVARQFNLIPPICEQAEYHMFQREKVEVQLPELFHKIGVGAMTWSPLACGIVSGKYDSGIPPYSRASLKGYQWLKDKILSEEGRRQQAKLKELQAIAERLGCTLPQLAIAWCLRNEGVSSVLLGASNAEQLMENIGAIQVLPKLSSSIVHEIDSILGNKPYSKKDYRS
Assay [5] shares this target. In words: KvBeta positive modulators, primary screen, biochemical, NADPH fluorescence (AID 623;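 active = NADPH fluorescence slope more negative than the mean of all samples by about 3 SD, 99.7% confidence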;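 note: fluorescence intensity change per second fitted from 20 to 320 s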). The note with it: Recombinant KvBeta, NADPH fluorescence decrease slope, 10 min; at 10 µM; stronger effect = lower value.
In assay [6] the target is Muscarinic acetylcholine receptor M4 (Homo sapiens) (UniProt P08173). In words: compounds altering M4/GIRK thallium flux, either direction, primary screen, M4 allosteric agonist project, cell-based, HEK293 M4/GIRK, BTC-AM (AID 625).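 Note: thallium influx through GIRK channels coupled to M4 in HEK293 cells with BTC-AM dye.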 The note with it: at 10 µM, actives lie on both sides. The essentials: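 Material: HEK293 cells with M4 receptor and GIRK channels; Times: cells overnight at 37 °C, BTC-AM loading 1 h, reads 2 min total; Technique: kinetic BTC-AM fluorescence sampled at 1 Hz, 10 s pre-addition baseline; Read-out basis: slope over 15–24 s of trace normalized to starting intensity; Controls: carbachol positive, DMSO negative.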
Muscarinic acetylcholine receptor M4 (Homo sapiens), sequence (P08173 whole entry, looked up): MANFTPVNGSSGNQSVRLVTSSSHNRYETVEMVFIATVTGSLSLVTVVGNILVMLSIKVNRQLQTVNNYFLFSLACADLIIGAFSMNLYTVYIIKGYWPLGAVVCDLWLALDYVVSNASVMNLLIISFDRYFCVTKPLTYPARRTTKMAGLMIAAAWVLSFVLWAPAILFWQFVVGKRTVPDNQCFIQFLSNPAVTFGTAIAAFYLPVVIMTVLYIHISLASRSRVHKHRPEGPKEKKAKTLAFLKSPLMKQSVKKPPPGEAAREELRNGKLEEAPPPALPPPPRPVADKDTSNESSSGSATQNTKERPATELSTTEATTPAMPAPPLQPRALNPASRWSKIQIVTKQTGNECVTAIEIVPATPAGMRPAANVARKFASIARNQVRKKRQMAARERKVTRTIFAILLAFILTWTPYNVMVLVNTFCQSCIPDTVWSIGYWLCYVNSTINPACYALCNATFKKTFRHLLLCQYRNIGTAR

The nature of assay [7]: inhibitors of Sendai virus-induced IRF3 signaling, primary screen, TLR/RLR signaling modifier project, cell-based, Sendai virus stimulus, luciferase, 10K MLSCN set (AID 602276;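 active = inhibition at or above 50% at 10 µM; inactive = inhibition below 50%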;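 note: firefly luciferase from ISG56 promoter only with Renilla not read in this screen; 0% = Sendai virus plus DMSO and 100% = medium plus DMSO without virus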). Particulars: HEK293 RL24 IRF3 luciferase reporter, at 10 µM, stronger effect = higher value. On the technique in general: In a reporter assay the amount or activity of a reporter protein is the signal.
Assay [8] can be described thus: inhibitors of poly I:C-induced TLR3 signaling, primary screen, cell-based, poly I:C stimulus, luciferase, 10K MLSCN set (AID 602277;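 active = inhibition of the reporter signal at or above 50%; inactive = inhibition below 50%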). Particulars: HEK293-TLR3 RL24 IRF3 luciferase reporter, at 10 µM, stronger effect = higher value.

The source made the active and inactive calls.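 Rule for the calls, unless noted: active = fluorescence slope after compound addition differing from the mean of all tested samples at 99.7% confidence, mostly higher but some lower; inactive = the rest.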

For orientation: inhibition means the drop in the measured response relative to a control, in per cent. For `c1ccc(-c2nn3nnnc3c3ccccc23)cc1`, the cell count in assay [1] is 194. The inhibition in assay [1] was -3% (inactive); in assay [3], -2.7% (inactive); in assay [7] it was 8.1% (inactive); in assay [8], 20.5% (inactive). In addition, the inhibition of aggregation in assay [2] is 6.8% (inactive). The nuclei count was found to be 91.1% in assay [2] and 85.1% in assay [3]. Besides, the values for the fluorescence slope in assay [4] and in assay [6] were -0.573 (inactive) and 0.00565 (inactive), respectively. In addition, the NADPH fluorescence slope in assay [5] is -2.5e-05 (inactive).

In the case of `Cc1nc(SCC(=O)NCc2ccco2)c2c(C)c(C)sc2n1`, the cell count in assay [1] was 709. Also, the inhibition in assay [1] is -4% (inactive); in assay [3] it was -4.2% (inactive); in assay [7] it was 17.4% (inactive); in assay [8], 17.9% (inactive). In assay [2], the inhibition of aggregation was 15.2% (inactive). Besides, the nuclei count turned out to be 85.7% in assay [2] and 112% in assay [3]. Further, the fluorescence slope in assay [4] is -0.558 (inactive); in assay [6], 0.00596 (inactive). The NADPH fluorescence slope in assay [5] was -3.9e-05 (inactive).

As for `CCOc1ccc2[nH]c(=O)c(CN(CCOC)C(=O)N3CCOCC3)cc2c1`, the cell count in assay [1] was found to be 373. Besides, the inhibition was 2.4% (inactive) in assay [1], -3.2% (inactive) in assay [3], 3.22% (inactive) in assay [7] and 12.3% (inactive) in assay [8]. The inhibition of aggregation in assay [2] is -4% (inactive). The figures for the nuclei count in assay [2] and in assay [3] were 90.4% and 99.9%, respectively. The fluorescence slope in assay [4] was -0.395 (inactive); in assay [6] it was 0.0064 (inactive). The NADPH fluorescence slope in assay [5] was 3.3e-05 (inactive).

Consider `C/C(=C(\C#N)C(=O)NCCCN1CCOCC1)N(C)C`, for which the cell count in assay [1] was 475. Besides, the inhibition is -11.2% (inactive) in assay [1], -96.7% (inactive) in assay [3], 1.58% (inactive) in assay [7] and -2.64% (inactive) in assay [8]. In assay [2], the inhibition of aggregation was 20.1% (inactive). The nuclei count is 75.2% in assay [2] and 115% in assay [3]. The fluorescence slope in assay [4] is -0.581 (inactive); in assay [6] it was 0.0035 (inactive). Moreover, the NADPH fluorescence slope in assay [5] was -1.9e-05 (inactive).

Take `O=S(=O)(c1ccc(OCC(O)CN2CCC(Cc3ccccc3)CC2)cc1)N1CCOCC1` (centres undefined): in assay [1], the cell count worked out at 730. In addition, the inhibition in assay [1] was 4.8% (inactive); in assay [3], -22.7% (inactive); in assay [7], -3.87% (inactive); in assay [8], 3.35% (inactive). Also, the inhibition of aggregation in assay [2] is -9.9% (inactive). For the same compound, the nuclei count in assay [2] was determined as 120%; in assay [3] it was 116%. Besides, the fluorescence slope is -0.46 (inactive) in assay [4] and 0.00575 (inactive) in assay [6]. The NADPH fluorescence slope in assay [5] was -4e-06 (inactive).

Consider `O=C(Nc1ccc(S(=O)(=O)NCCc2ccccc2)cc1)c1ccc(Br)o1`, for which the cell count in assay [1] turned out to be 546. Also, the inhibition in assay [1] was -1.3% (inactive); in assay [3] it was -10.4% (inactive); in assay [7], -1.94% (inactive); in assay [8], -11.8% (inactive). Also, in assay [2], the inhibition of aggregation was -22.6% (inactive). The nuclei count in assay [2] stood at 62.9%; in assay [3], 88.5%. Besides, the fluorescence slope in assay [4] is -0.499 (inactive); in assay [6], 0.00439 (inactive). Moreover, the NADPH fluorescence slope in assay [5] is -5.2e-06 (inactive).

For the compound `CC(C(=O)c1ccccc1)n1cnc2ccccc2c1=O` (centres undefined), in assay [1], the cell count is 646. For the same compound, the inhibition in assay [1] was 6.4% (inactive); in assay [3], -0.6% (inactive); in assay [7], 1.21% (inactive); in assay [8], 10.7% (inactive). Also, the inhibition of aggregation in assay [2] was 17.6% (inactive). Besides, the nuclei count in assay [2] is 93%; in assay [3], 96.9%. The fluorescence slope in assay [4] is -0.525 (inactive); in assay [6], 0.00459 (inactive). In addition, in assay [5], the NADPH fluorescence slope was -1.2e-05 (inactive).

In the case of `O=S(=O)(NCC1CCCO1)c1cccc(C(F)(F)F)c1` (centres undefined), in assay [1], the cell count was found to be 611. Further, the inhibition was -4.8% (inactive) in assay [1], -51.8% (inactive) in assay [3], 1.55% (inactive) in assay [7] and 12.2% (inactive) in assay [8]. Also, in assay [2], the inhibition of aggregation is -6.4% (inactive). The figures for the nuclei count in assay [2] and in assay [3] were 100% and 159%, respectively. The fluorescence slope in assay [4] was -0.568 (inactive); in assay [6], 0.00471 (inactive). Moreover, the NADPH fluorescence slope in assay [5] is 4.6e-05 (inactive).

In the case of `[O-][n+]1c2c(nn1-c1ccccc1Cl)-c1nonc1CC2`, the cell count in assay [1] is 593. For the same compound, the inhibition in assay [1] is -26.9% (inactive); in assay [3], -1.8% (inactive); in assay [7], 12% (inactive); in assay [8], 5.67% (inactive). Also, the inhibition of aggregation in assay [2] was -16.7% (inactive). For the same compound, the figures for the nuclei count in assay [2] and in assay [3] were 112% and 95%, respectively. Further, the figures for the fluorescence slope in assay [4] and in assay [6] were -0.351 (inactive) and 0.00719 (inactive), respectively. For the same compound, in assay [5], the NADPH fluorescence slope was -7.7e-05 (inactive).

For the compound `COc1cc(C2=NOC(C(=O)NCc3ccc(F)cc3)C2)cc(OC)c1OC` (centres undefined), in assay [1], the cell count was 774. Also, the inhibition was 13.6% (inactive) in assay [1], -308% (inactive) in assay [3], 36.9% (inactive) in assay [7] and 85.8% (active) in assay [8]. Further, in assay [2], the inhibition of aggregation is -195% (inactive). Besides, the nuclei count in assay [2] came to 2.2%; in assay [3], 103%. Moreover, the fluorescence slope in assay [4] was -0.462 (inactive); in assay [6], 0.00672 (inactive). Further, the NADPH fluorescence slope in assay [5] was 4.9e-05 (inactive).

In the case of `CSC1=C(C#N)C(c2ccc(C)cc2)C2=C(CCCC2=O)N1` (centres undefined), in assay [1], the cell count was found to be 322. Further, the inhibition in assay [1] is -15.9% (inactive); in assay [3], 17.3% (inactive); in assay [7] it was 8.18% (inactive); in assay [8] it was 19.7% (inactive). Further, in assay [2], the inhibition of aggregation is -19.6% (inactive). Also, the results for the nuclei count in assay [2] and in assay [3] were 100% and 109%, respectively. The fluorescence slope is -0.557 (inactive) in assay [4] and 0.00661 (inactive) in assay [6]. Further, the NADPH fluorescence slope in assay [5] was -5.6e-05 (inactive).

For `O=C(C1CC2CCC1C2)N1CCN(Cc2ccc3c(c2)OCO3)CC1` (centres undefined), the cell count in assay [1] is 408. Moreover, the inhibition in assay [1] was 6.8% (inactive); in assay [3], -90.8% (inactive); in assay [7], 13.2% (inactive); in assay [8] it was 19.3% (inactive). For the same compound, the inhibition of aggregation in assay [2] was 17.4% (inactive). Besides, the figures for the nuclei count in assay [2] and in assay [3] were 124% and 116%, respectively. For the same compound, the values for the fluorescence slope in assay [4] and in assay [6] were -0.579 (inactive) and 0.00565 (inactive), respectively. Also, the NADPH fluorescence slope in assay [5] was -2.2e-05 (inactive).

As to `O=C(CN1C(=O)COc2ccccc21)NCCN1CCc2ccccc2C1`, in assay [1], the cell count was determined as 681. The inhibition in assay [1] was 7.3% (inactive); in assay [3], -2.1% (inactive); in assay [7], 12.1% (inactive); in assay [8], 26.1% (inactive). Besides, the inhibition of aggregation in assay [2] was 30.2% (inactive). Also, the nuclei count in assay [2] is 95%; in assay [3], 92.7%. For the same compound, the fluorescence slope in assay [4] was -0.573 (inactive); in assay [6] it was 0.00634 (inactive). Also, the NADPH fluorescence slope in assay [5] was -5.4e-05 (inactive).

In the case of `Cc1cc(=O)n(CC(C)C)c(O)c1C#N`, in assay [1], the cell count came out at 432. Besides, the inhibition in assay [1] was 1.5% (inactive); in assay [3], -11.8% (inactive); in assay [7] it was 13% (inactive); in assay [8], -7.21% (inactive). Also, the inhibition of aggregation in assay [2] is 9.1% (inactive). In addition, the nuclei count in assay [2] amounted to 94.3%; in assay [3], 109%. Besides, the fluorescence slope in assay [4] was -0.581 (inactive); in assay [6], 0.00407 (inactive). In assay [5], the NADPH fluorescence slope was -3.7e-05 (inactive).
